The target in assay [1] is T1, Mitogen-activated protein kinase kinase kinase kinase 4 (Homo sapiens, UniProt O95819). Briefly: Inhibition of ZC1/HGK Lys1 labeling site in human A-375 cells at 5 uM by KiNativ Profiling analysis relative to control. The assay is classed as cell-based.
For assay [2], the target named is T2, Ephrin type-B receptor 4 (Homo sapiens) (UniProt P54760).
T2 sequence (whole entry): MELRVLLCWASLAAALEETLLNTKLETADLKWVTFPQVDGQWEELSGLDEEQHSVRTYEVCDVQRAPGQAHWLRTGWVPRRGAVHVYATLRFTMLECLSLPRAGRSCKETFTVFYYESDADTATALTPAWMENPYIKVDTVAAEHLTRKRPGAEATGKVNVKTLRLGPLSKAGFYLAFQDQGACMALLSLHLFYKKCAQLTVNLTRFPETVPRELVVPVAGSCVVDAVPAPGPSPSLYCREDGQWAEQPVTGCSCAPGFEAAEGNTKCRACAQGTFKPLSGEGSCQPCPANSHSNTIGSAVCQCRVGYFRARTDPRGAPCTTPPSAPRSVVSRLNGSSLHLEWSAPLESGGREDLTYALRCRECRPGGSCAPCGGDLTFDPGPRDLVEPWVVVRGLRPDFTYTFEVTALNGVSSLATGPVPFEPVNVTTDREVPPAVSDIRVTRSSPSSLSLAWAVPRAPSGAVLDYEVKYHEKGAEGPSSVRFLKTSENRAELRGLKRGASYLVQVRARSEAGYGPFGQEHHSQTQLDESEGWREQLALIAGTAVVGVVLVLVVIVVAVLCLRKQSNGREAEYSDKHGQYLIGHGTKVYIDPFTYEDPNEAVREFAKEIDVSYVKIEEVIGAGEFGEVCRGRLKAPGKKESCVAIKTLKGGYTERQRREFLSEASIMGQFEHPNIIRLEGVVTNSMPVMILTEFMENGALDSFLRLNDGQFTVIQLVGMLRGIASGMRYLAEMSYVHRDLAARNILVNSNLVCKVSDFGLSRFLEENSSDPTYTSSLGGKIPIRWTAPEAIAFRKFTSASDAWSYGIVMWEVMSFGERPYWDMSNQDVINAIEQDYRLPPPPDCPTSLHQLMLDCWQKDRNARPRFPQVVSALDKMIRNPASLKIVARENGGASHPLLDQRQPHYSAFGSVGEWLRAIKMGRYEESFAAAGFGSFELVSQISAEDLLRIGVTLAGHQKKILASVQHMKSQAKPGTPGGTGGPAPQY
Briefly: Inhibition of EphB4 ACT labeling site in human A-375 cells at 5 uM by KiNativ Profiling analysis relative to control. The assay is classed as cell-based. The method, boiled down:
(§1)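 Live A375 melanoma cells were treated with compound at 0.5 or 5 μM, then lysed. Lysates were labeled with a lysine-reactive ATP or ADP-biotin probe. The read-out was protection of each kinase probe-labeling site from labeling, relative to control.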

The target of assay [3] is Tyrosine-protein kinase ABL2 (Homo sapiens, UniProt P42684). In words: Inhibition of ARG Lys1 labeling site in human A-375 cells at 0.5 uM by KiNativ Profiling analysis relative to control. Format: cell-based. The procedure, abridged:
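Intact A375 melanoma cells were treated with compound at 5 or 0.5 μM, then lysed. Lysate kinases were labeled with a lysine-reactive ATP or ADP-biotin probe (KiNativ). Inhibition is read as protection of each kinase labeling site from probe labeling.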

Assay [4] deals with T3, Serine/threonine-protein kinase Chk1 (Homo sapiens) (UniProt O14757).
T3 sequence (whole entry): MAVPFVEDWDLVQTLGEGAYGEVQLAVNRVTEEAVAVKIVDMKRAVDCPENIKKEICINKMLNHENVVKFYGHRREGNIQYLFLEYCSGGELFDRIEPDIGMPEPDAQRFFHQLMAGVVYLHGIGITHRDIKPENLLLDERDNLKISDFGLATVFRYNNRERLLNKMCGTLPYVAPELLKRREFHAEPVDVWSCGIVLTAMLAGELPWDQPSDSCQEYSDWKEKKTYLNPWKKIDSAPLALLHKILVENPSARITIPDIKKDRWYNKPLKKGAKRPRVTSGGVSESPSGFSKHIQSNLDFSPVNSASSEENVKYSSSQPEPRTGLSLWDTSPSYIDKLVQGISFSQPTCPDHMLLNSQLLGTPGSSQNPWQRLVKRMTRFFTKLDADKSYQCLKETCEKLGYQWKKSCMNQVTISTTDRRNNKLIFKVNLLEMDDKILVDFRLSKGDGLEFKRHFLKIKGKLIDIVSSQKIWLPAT
In words: Inhibition of CHK1 Lys2 labeling site harbouring DIKPENLLLDER in human A-375 cells at 5 uM by KiNativ Profiling analysis relative to control. Format: cell-based. The procedure, abridged: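 Live A375 melanoma cells were treated with compound at 5 or 0.5 μM. The cells were then lysed, and the lysates were labeled with a lysine-reactive ATP or ADP-biotin acyl probe (KiNativ). Inhibition is the compound's protection of each kinase labeling-site peptide from probe labeling, relative to untreated control.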

In assay [5] the target is Mitogen-activated protein kinase 7 (Homo sapiens) (UniProt Q13164). In words: Inhibition of Erk5 Lys2 labeling site in human A-375 cells at 5 uM by KiNativ Profiling analysis relative to control. Format: cell-based. The method, boiled down:
as §1

Assay [6] has as its target Serine/threonine-protein kinase WNK4 (Homo sapiens) (UniProt Q96J92). In words: Inhibition of Wnk4 ACT labeling site in human A-375 cells at 5 uM by KiNativ Profiling analysis relative to control. The assay is classed as cell-based.
Assay [7] concerns the target Cyclin-dependent kinase 2 (Homo sapiens) (UniProt P24941). Briefly: Inhibition of CDK2 Lys2 labeling site in human A-375 cells at 0.05 uM by KiNativ Profiling analysis relative to control. The assay is classed as cell-based.
The target in assay [8] is Diacylglycerol kinase alpha (Homo sapiens) (UniProt P23743). Briefly: Inhibition of DGKA ATP labeling site harbouring in human A-375 cells at 0.05 uM by KiNativ Profiling analysis relative to control. The assay is classed as cell-based.
In assay [9] the target is Dual specificity mitogen-activated protein kinase kinase 1 (Homo sapiens) (UniProt Q02750). Briefly: Inhibition of MAP2K1 Lys2 labeling site harbouring IMHRDVKPSNILVNSR in human A-375 cells at 0.05 uM by KiNativ Profiling analysis relative to control. Format: cell-based.
Assay [10] has as its target Serine/threonine-protein kinase MARK2 (Homo sapiens) (UniProt Q7KZI7). Briefly: Inhibition of MARK2 Lys2 labeling site harbouring FIVHRDLKAENLLLDADMNIK in human A-375 cells at 0.05 uM by KiNativ Profiling analysis relative to control. Format: cell-based.
A short description of assay [11]: Inhibition of p70S6K ATP Loop labeling site harbouring DLKPENIMLNHQGHVK in human A-375 cells at 0.05 uM by KiNativ Profiling analysis relative to control. The following applies: condition cancer.
In assay [12] the target is Ribosomal protein S6 kinase alpha-1 (Homo sapiens) (UniProt Q15418). Briefly: Inhibition of RSK1 domain1 Lys1 labeling site in human A-375 cells at 0.05 uM by KiNativ Profiling analysis relative to control. Format: cell-based.
Assay [13] deals with T1, Mitogen-activated protein kinase kinase kinase kinase 4. Briefly: Inhibition of ZC1/HGK Lys2 labeling site in human A-375 cells at 0.05 uM by KiNativ Profiling analysis relative to control. Format: cell-based.
Assay [14] has as its target Mitogen-activated protein kinase kinase kinase 20 (Homo sapiens, UniProt Q9NYL2). In words: Inhibition of ZAK Lys1 labeling site in human Huh-7 cell lysate at 1 uM by KiNativ Profiling analysis relative to control. The assay is classed as subcellular.

T1 sequence (O95819 2-1239 limits assumed): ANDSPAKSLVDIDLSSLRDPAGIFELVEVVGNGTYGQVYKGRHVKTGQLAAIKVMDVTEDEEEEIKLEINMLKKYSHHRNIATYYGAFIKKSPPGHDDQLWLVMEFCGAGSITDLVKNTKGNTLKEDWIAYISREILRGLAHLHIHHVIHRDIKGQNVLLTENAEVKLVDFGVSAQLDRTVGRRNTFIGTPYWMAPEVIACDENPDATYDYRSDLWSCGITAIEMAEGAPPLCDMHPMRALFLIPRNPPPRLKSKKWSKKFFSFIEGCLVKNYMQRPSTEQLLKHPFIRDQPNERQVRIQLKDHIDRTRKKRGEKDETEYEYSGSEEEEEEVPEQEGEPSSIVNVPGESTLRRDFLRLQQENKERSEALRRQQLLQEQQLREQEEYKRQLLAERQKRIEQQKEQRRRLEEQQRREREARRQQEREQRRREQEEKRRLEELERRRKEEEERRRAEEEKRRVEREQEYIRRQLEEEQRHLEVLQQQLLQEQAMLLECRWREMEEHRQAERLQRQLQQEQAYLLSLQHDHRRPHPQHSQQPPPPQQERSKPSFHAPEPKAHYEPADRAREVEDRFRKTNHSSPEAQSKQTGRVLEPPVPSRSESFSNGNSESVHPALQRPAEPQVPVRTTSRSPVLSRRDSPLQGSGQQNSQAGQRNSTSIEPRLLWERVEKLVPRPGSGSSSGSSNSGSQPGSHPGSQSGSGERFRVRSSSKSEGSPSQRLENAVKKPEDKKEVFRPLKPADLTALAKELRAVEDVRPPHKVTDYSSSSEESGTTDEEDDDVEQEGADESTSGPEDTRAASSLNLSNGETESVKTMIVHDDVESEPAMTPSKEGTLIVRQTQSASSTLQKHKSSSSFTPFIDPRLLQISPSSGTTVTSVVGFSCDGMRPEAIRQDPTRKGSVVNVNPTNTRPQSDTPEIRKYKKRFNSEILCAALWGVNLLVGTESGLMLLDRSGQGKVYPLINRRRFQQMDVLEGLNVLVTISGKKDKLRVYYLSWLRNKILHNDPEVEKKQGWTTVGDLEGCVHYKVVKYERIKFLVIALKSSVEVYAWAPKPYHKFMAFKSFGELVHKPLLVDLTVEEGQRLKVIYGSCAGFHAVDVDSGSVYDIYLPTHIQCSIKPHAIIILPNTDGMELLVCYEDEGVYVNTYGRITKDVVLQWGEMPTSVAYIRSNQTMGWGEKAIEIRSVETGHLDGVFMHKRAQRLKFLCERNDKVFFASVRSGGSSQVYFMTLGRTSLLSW
Ribosomal protein S6 kinase alpha-1 (Homo sapiens), sequence (Q15418 whole entry, the tested form may be a part): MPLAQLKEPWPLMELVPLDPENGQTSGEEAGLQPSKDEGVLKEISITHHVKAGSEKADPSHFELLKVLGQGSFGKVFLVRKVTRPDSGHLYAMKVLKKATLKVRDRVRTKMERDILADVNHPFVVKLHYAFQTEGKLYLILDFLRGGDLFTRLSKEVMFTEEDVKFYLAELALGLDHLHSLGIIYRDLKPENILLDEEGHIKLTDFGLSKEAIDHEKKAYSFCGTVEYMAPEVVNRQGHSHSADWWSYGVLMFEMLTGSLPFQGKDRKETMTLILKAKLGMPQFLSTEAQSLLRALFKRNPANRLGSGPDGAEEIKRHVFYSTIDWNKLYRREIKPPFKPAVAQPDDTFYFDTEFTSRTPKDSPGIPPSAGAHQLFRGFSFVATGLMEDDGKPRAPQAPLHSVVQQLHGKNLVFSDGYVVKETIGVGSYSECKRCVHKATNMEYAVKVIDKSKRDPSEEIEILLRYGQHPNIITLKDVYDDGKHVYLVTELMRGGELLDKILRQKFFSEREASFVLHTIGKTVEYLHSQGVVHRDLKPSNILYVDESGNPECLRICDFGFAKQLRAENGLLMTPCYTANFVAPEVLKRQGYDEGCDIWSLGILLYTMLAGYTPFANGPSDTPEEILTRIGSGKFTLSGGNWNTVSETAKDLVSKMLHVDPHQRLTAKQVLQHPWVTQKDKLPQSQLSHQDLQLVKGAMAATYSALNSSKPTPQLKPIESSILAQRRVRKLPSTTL
Mitogen-activated protein kinase 7 (Homo sapiens), sequence (Q13164 2-816 limits assumed): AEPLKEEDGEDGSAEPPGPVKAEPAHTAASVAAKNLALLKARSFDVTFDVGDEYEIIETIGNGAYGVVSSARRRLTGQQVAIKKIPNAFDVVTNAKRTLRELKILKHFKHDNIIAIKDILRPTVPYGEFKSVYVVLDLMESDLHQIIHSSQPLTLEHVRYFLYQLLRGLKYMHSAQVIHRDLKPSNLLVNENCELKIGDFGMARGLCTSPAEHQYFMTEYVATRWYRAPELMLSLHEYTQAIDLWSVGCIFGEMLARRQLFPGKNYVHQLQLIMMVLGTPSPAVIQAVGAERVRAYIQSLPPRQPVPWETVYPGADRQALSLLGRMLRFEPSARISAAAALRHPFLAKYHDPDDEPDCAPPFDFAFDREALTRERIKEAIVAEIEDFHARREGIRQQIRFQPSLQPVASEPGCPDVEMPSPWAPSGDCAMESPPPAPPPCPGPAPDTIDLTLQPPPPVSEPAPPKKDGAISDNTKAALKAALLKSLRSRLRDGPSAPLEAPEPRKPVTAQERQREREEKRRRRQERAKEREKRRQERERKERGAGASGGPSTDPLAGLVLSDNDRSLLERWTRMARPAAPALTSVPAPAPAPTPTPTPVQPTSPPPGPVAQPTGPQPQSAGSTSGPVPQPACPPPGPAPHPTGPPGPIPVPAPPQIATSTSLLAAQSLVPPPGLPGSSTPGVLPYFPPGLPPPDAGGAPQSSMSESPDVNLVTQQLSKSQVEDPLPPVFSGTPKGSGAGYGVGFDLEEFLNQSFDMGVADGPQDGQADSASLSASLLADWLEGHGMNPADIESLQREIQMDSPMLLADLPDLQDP
Serine/threonine-protein kinase MARK2 (Homo sapiens), sequence (Q7KZI7 whole entry): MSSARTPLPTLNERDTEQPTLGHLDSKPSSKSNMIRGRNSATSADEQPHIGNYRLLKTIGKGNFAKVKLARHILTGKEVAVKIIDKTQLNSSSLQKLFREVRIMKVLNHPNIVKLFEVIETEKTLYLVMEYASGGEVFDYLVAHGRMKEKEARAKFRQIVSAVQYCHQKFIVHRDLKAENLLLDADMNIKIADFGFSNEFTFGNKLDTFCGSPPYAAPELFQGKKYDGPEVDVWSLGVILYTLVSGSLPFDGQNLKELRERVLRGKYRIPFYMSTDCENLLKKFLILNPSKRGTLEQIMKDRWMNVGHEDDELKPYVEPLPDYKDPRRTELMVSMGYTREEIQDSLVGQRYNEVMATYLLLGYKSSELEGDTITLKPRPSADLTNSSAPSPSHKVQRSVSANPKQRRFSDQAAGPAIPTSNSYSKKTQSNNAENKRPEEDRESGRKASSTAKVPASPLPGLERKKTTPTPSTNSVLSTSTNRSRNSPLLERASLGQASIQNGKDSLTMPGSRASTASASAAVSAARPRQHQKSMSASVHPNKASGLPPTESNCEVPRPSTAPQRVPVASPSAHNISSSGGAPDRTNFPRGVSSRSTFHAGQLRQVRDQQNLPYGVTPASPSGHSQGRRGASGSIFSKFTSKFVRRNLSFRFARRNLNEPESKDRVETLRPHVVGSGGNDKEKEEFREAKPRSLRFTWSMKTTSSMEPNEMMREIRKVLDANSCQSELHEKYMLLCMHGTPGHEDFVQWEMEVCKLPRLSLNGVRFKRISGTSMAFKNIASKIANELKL
Tyrosine-protein kinase ABL2, sequence (P42684 whole entry): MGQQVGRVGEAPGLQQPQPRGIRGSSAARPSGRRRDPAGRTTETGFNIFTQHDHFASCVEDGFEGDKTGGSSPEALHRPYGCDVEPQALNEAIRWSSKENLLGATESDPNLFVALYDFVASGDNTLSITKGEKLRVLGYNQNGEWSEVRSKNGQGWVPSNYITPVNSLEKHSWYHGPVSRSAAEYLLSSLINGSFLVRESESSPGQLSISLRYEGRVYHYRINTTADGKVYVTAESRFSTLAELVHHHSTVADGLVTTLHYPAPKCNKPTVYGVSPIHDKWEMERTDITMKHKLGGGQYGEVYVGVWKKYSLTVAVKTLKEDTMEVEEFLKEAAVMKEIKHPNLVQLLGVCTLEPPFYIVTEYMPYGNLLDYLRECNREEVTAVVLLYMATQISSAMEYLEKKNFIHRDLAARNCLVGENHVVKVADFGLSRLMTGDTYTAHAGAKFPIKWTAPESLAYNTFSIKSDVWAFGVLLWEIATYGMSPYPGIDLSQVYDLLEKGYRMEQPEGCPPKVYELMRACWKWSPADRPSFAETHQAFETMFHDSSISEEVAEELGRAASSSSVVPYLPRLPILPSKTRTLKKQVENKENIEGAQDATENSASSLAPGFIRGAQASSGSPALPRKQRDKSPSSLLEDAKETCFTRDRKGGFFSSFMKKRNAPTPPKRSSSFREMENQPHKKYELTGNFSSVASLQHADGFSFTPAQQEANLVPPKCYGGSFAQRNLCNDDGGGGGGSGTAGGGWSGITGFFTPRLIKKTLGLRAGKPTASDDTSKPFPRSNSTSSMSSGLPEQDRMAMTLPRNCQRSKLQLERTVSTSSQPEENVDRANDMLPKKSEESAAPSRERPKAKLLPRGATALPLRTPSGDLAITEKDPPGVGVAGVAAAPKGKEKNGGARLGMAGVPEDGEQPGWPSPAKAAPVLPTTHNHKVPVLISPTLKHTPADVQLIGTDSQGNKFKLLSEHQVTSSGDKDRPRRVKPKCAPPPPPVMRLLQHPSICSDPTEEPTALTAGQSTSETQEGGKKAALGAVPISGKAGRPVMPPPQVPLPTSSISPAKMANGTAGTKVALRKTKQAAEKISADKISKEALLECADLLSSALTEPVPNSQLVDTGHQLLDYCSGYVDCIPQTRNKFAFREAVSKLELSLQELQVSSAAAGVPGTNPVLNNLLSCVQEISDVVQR

Take `CCN1CCN(Cc2ccc(NC(=O)c3ccc(C)c(/C=C/c4cnc5[nH]ccc5c4OC)c3)cc2C(F)(F)F)CC1`: the inhibition – broadly, the change of the read-out against control, counted positive when it falls – in [1] was over 88%; in [2] it was over 90%; in [3], over 90%; in assay [4] it was -4.8%; in assay [5], 8.7%; in assay [6] it was -4.5%. Further, the inhibition in assay [7] was 13.3%; in assay [8], 14.6%; in [9], 32.5%; in [10], 14.2%; in assay [12] it was -0.5%; in assay [13], 19.5%. Also, the inhibition at 0.05 µM in [11] is -14.4%.

As to `CCN1CCN(Cc2ccc(NC(=O)c3ccc(C)c(Oc4ccnc5[nH]ccc45)c3)cc2C(F)(F)F)CC1`, the inhibition in [1] is 86.4%; in assay [2], -4.2%; in assay [3], 85.5%; in assay [4] it was 40.1%; in [5], 7.8%; in [6] it was 14.4%. In addition, the inhibition was 16.2% in assay [7]; -8.4% in assay [8]; 14.9% in assay [9]; 11.3% in assay [10]; -1.6% in [12]; 32.6% in [13]. For the same compound, the inhibition at 0.05 µM in assay [11] worked out at 18.9%.

Regarding `CNc1cc(Oc2cc(C(=O)Nc3cc(-n4cnc(C)c4)cc(C(F)(F)F)c3)ccc2C)ncn1`, the inhibition in assay [14] was 43.6%.

Turning to `CNc1cc(Oc2cc(C(=O)Nc3cc(N4CCN(C)CC4)cc(C(F)(F)F)c3)ccc2C)ncn1`, the inhibition in assay [14] is 31.8%.

The values are drawn from ChEMBL document CHEMBL5696442, “Discovery of type II inhibitors of TGFβ-activated kinase 1 (TAK1) and mitogen-activated protein kinase kinase kinase kinase 2 (MAP4K2)” (J Med Chem, 2015).
